ChEMBL document CHEMBL4138313 (J Med Chem, 2018)

Assays:
Format in all cases: cell-based
MEF [1] = assay: Cytotoxicity against mouse PARP1 deficient MEF cells assessed as reduction in cell viability at 0.016 to 100 uM after 4 to 7 days by cell-titer glo assay
Outline: (§1)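 Cells kept at 37 °C, 5% CO2, 15% O2 in RPMI 1640 with 10% FBS and 1% penicillin/streptomycin. Seeded at 1,000 cells/well and dosed 24 h later at 100–0.016 µM. Exposure lasted 4–7 days, then viability was read by CellTiter Glo luminescence. Signal was normalized to percent survival against the mean of vehicle controls. Three repeat experiments.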

MEF [2] = assay: Cytotoxicity against mouse wild type MEF cells assessed as reduction in cell viability at 0.016 to 100 uM after 4 to 7 days by cell-titer glo assay; outline: as §1
[3] = biological target: Poly [ADP-ribose] polymerase 1 (Homo sapiens, UniProt P09874); assay: Binding affinity to PARP1 in human OVCAR8 cells assessed as reduction in [125I]-KX1 binding by gamma counting analysis
Poly [ADP-ribose] polymerase 1, sequence (P09874 whole entry): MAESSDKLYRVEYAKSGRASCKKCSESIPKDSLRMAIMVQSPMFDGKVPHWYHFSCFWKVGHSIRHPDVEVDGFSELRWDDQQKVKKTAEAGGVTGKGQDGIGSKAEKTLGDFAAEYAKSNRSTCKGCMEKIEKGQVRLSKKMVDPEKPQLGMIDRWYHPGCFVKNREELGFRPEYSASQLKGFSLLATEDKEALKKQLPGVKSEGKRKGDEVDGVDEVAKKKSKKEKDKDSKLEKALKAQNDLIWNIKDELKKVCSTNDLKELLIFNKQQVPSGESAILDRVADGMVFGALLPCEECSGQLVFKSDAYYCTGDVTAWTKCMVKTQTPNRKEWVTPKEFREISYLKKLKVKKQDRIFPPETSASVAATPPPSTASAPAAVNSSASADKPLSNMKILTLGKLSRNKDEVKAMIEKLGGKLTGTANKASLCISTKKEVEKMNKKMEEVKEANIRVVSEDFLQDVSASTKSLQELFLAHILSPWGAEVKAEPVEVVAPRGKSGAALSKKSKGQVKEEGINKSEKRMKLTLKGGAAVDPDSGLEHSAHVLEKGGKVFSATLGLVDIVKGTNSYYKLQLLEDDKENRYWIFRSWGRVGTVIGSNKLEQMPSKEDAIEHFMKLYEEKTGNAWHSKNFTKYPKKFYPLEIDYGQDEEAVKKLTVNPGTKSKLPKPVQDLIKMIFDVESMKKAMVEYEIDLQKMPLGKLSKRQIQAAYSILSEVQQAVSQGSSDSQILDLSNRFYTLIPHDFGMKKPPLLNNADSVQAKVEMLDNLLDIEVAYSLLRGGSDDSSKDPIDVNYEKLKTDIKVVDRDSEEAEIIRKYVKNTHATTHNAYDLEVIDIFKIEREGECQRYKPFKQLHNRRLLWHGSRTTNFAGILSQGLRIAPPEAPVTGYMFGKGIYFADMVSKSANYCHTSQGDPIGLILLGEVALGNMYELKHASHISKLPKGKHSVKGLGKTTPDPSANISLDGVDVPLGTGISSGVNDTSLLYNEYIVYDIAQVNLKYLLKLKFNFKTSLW

MEF [4] = assay: Cytotoxicity against mouse PARP2 deficient MEF cells expressing PARP1 assessed as reduction in cell viability after 4 to 7 days by cell-titer glo assay
MEF [5] = assay: Cytotoxicity against mouse PARP1 deficient MEF cells assessed as reduction in cell viability after 4 to 7 days by cell-titer glo assay
MEF [6] = assay: Cytotoxicity against mouse wild type MEF cells assessed as reduction in cell viability after 4 to 7 days by cell-titer glo assay
OVCAR-8 = assay: Cytotoxicity against human OVCAR8 cells assessed as cell survival at 10 uM after 4 to 7 days by cell-titer glo assay; conditions: ovcar-8, 10 µM
MEF [7] = assay: Cytotoxicity against mouse PARP2 deficient MEF cells expressing PARP1 assessed as reduction in cell viability at 0.016 to 100 uM after 4 to 7 days by cell-titer glo assay; outline: as §1

Row | SMILES | Activity (MEF [1]) [%] | Activity (MEF [2]) [%] | IC50 [3] [µM] | EC50 (MEF [4]) [µM] | EC50 (MEF [5]) [µM] | EC50 (MEF [6]) [µM] | Activity (OVCAR-8) | Activity (MEF [7]) [%]
1 | O=C(c1cc(Cc2n[nH]c(=O)c3ccccc23)ccc1F)N1CCC2(CCN(C(=O)C3CC3)C2)C1 (configuration not stated) | < 50 | < 50 | 2.59 | 70.9 | – | – | – | –
2 | CC(C)(C)OC(=O)N1CCC2(CC1)CN(C(=O)c1cc(Cc3n[nH]c(=O)c4ccccc34)ccc1F)C2 | – | – | – | 41.5 | 49.2 | 23.4 | – | –
3 | O=C(c1cc(Cc2n[nH]c(=O)c3ccccc23)ccc1F)N1CCC12CCC2 | < 50 | – | 0.0365 | 58.3 | – | 48 | – | –
4 | O=C(c1cc(Cc2n[nH]c(=O)c3ccccc23)ccc1F)N1CCC2(CCC2)C1 | < 50 | – | 0.0324 | 54.7 | – | 45.2 | – | –
5 | CC(C)(C)OC(=O)N1CCC2(CC1)CCN2C(=O)c1cc(Cc2n[nH]c(=O)c3ccccc23)ccc1F | < 50 | – | 2.97 | 33.2 | – | 23.3 | – | –
6 | CC(C)(C)OC(=O)N1CC2(CCN2C(=O)c2cc(Cc3n[nH]c(=O)c4ccccc34)ccc2F)C1 | < 50 | – | 0.877 | 35.8 | – | 42.9 | – | –
7 | COC1CCN(C(=O)c2cc(Cc3n[nH]c(=O)c4ccccc34)ccc2F)CC1 [AZD2461] | – | – | 0.0017 | – | – | – | – | –
8 | O=C(c1cc(Cc2n[nH]c(=O)c3ccccc23)ccc1F)N1CCC12CCNCC2 | < 50 | < 50 | – | 106 | – | – | – | –
9 | O=C(c1cc(Cc2n[nH]c(=O)c3ccccc23)ccc1F)N1CC2(COC2)C1 | < 50 | – | – | 53.3 | – | 52.2 | – | –
10 | O=C(c1cc(Cc2n[nH]c(=O)c3ccccc23)ccc1F)N1CCC2(CCNC2)C1 (configuration not stated) | < 50 | < 50 | 1.12 | – | – | – | – | –
11 | O=C(c1cc(Cc2n[nH]c(=O)c3ccccc23)ccc1F)N1CC2(CCN(C(=O)C3CC3)CC2)C1 | < 50 | – | 0.1 | 57.2 | – | 49.3 | – | –
12 | O=C(c1cc(Cc2n[nH]c(=O)c3ccccc23)ccc1F)N1CC2(CCNCC2)C1 | < 50 | < 50 | 1.42 | 68.5 | – | – | – | –
13 | O=C(C1CC1)N1CC2(CCN2C(=O)c2cc(Cc3n[nH]c(=O)c4ccccc34)ccc2F)C1 | < 50 | – | 0.13 | 46.7 | – | 53.2 | – | –
14 | O=C(c1cc(Cc2n[nH]c(=O)c3ccccc23)ccc1F)N1CCC2(CCNCC2)CC1 | < 50 | < 50 | 0.234 | 59.7 | – | – | – | –
15 | O=C(c1cc(Cc2n[nH]c(=O)c3ccccc23)ccc1F)N1CCC2(CCCCC2)C1 | – | – | 0.141 | 46.8 | 51.6 | 42.7 | – | –
16 | O=C(c1cc(Cc2n[nH]c(=O)c3ccccc23)ccc1F)N1CCC2(CCN(C(=O)C3CC3)CC2)C1 | < 50 | – | 0.225 | 61 | – | 41.6 | – | –
17 | O=C(c1cc(Cc2n[nH]c(=O)c3ccccc23)ccc1F)N1CCC2(CCCC2)C1 | – | – | 0.0514 | 55.5 | – | 31.7 | – | –
18 | O=C(c1cc(Cc2n[nH]c(=O)c3ccccc23)ccc1F)N1CCC2(CCCCC2)CC1 | < 50 | – | 0.0571 | 41.3 | – | 41.3 | – | –
19 | O=C(c1cc(Cc2n[nH]c(=O)c3ccccc23)ccc1F)N1CC2(CCCCC2)C1 | – | – | 0.0654 | 39.9 | 48.3 | 25.6 | Non-Toxic | –
20 | O=C(c1cc(Cc2n[nH]c(=O)c3ccccc23)ccc1F)N1CCC2(CCNCC2)C1 | < 50 | < 50 | 3.88 | – | – | – | – | < 50
21 | O=C(c1cc(Cc2n[nH]c(=O)c3ccccc23)ccc1F)N1CC2(CCC2)C1 | < 50 | – | 0.0339 | 49 | – | 48.3 | Non-Toxic | –
22 | CC(C)(C)OC(=O)N1CC2(C1)CN(C(=O)c1cc(Cc3n[nH]c(=O)c4ccccc34)ccc1F)C2 | < 50 | – | – | 24.7 | – | 31.1 | – | –
23 | CC(C)(C)OC(=O)N1CC2(CCN(C(=O)c3cc(Cc4n[nH]c(=O)c5ccccc45)ccc3F)C2)C1 | < 50 | – | – | 31.8 | – | 29.2 | – | –
24 | O=C(c1cc(Cc2n[nH]c(=O)c3ccccc23)ccc1F)N1CCC12CCCCC2 | < 50 | – | 0.284 | 78.8 | – | 32.6 | – | –
25 | O=C(c1cc(Cc2n[nH]c(=O)c3ccccc23)ccc1F)N1CCC12CNC2 | < 50 | < 50 | 0.526 | – | – | – | – | < 50
26 | O=C(c1cc(Cc2n[nH]c(=O)c3ccccc23)ccc1F)N1CC2(CNC2)C1 | < 50 | < 50 | 2.39 | – | – | – | – | < 50
27 | O=C(c1cc(Cc2n[nH]c(=O)c3ccccc23)ccc1F)N1CCC2(CC1)CCN(C(=O)C1CC1)CC2 | – | – | – | 21.6 | 49.7 | 24.8 | Non-Toxic | –
28 | O=C(C1CC1)N1CCC2(CC1)CCN2C(=O)c1cc(Cc2n[nH]c(=O)c3ccccc23)ccc1F | < 50 | – | 0.431 | 44.4 | – | 47.5 | – | –
29 | O=C(c1cc(Cc2n[nH]c(=O)c3ccccc23)ccc1F)N1CCC2(CNC2)C1 | < 50 | < 50 | 1.24 | – | – | – | – | < 50
30 | O=C(c1cc(Cc2n[nH]c(=O)c3ccccc23)ccc1F)N1CCC2(C1)CN(C(=O)C1CC1)C2 | < 50 | < 50 | 2.54 | 61.8 | – | – | – | –
